The source made the active and inactive calls. The rule behind the calls is not given here.
Experiments:
[1] = Clearance in Balb/c mouse at 2 mg/kg, iv; type: ADME, organism-based; parameters: dose 2 mg/kg, route intravenous; details: in vivo
[2] = Tmax in mouse kidney at 5 mg/kg, po administered as single dose by LC-MS/MS analysis; type: ADME, organism-based; parameters: dose 5 mg/kg, route oral
How it was run: (§1)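 Mice received one oral dose of 5 mg/kg. Brain, liver and kidneys were surgically removed from three mice per time point for up to 96 h after dosing. Tissue drug levels were measured by LC–MS/MS with a lower limit of quantitation of 1 ng/g. Tmax and t1/2 are reported as means.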

[3] = Oral bioavailability in rat at 10 mg/kg; type: ADME, organism-based; details: in vivo
Cytochrome P450 1A2 = target: T1, Cytochrome P450 1A2 (Homo sapiens, UniProt P05177); assay: Inhibition of CYP1A2 (unknown origin) at 50 to 100 uM; type: ADME
T1 sequence (P05177 whole entry): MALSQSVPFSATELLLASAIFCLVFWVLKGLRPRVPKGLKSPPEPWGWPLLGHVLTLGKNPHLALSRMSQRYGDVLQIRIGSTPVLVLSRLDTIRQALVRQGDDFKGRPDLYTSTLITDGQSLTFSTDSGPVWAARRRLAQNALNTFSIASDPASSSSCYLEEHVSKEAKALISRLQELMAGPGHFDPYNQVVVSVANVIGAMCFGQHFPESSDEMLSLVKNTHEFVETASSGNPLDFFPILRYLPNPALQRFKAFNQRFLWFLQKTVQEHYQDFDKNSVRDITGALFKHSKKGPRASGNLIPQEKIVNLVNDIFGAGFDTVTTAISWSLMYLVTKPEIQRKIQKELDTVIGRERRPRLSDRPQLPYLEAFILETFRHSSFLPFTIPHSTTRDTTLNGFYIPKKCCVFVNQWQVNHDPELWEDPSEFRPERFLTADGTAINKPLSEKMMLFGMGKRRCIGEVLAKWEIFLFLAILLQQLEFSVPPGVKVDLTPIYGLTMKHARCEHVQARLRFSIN

Mus musculus = assay: Antipruritic activity against histamine-induced scratching C57/bl6 mouse model assessed as inhibition of itching at 5 to 20 mg/kg, po administered 30 mins prior to histamine challenge measured over 20 mins; type: functional, organism-based
How it was run: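 Mice (n = 6–8 per group) were dosed orally in 20% hydroxypropyl-β-cyclodextran 30 min before intradermal histamine (100 μg). Magnets were placed on the ear and the mice were put in containers above a solenoid. Scratch-specific signals were counted automatically over 20 min immediately after the histamine injection.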

[4] = Tmax in Sprague-Dawley rat at 10 mg/kg, po; type: ADME, organism-based; parameters: dose 10 mg/kg, route oral; details: in vivo
[5] = Tmax in Sprague-Dawley rat at 50 mg/kg, po; type: ADME, organism-based; parameters: dose 50 mg/kg, route oral; details: in vivo
[6] = AUC in Sprague-Dawley rat at 10 mg/kg, po; type: ADME, organism-based; parameters: dose 10 mg/kg, route oral; details: plasma
[7] = Half life in rat liver microsomes; type: ADME
[8] = target: Voltage-gated inwardly rectifying potassium channel KCNH2 (Homo sapiens, UniProt Q12809); assay: Inhibition of human ERG channel transfected in HEK293 cells assessed as K+ current at up to 10 uM by patch clamp assay; type: cell-based
Chain of Voltage-gated inwardly rectifying potassium channel KCNH2 (Q12809 whole entry): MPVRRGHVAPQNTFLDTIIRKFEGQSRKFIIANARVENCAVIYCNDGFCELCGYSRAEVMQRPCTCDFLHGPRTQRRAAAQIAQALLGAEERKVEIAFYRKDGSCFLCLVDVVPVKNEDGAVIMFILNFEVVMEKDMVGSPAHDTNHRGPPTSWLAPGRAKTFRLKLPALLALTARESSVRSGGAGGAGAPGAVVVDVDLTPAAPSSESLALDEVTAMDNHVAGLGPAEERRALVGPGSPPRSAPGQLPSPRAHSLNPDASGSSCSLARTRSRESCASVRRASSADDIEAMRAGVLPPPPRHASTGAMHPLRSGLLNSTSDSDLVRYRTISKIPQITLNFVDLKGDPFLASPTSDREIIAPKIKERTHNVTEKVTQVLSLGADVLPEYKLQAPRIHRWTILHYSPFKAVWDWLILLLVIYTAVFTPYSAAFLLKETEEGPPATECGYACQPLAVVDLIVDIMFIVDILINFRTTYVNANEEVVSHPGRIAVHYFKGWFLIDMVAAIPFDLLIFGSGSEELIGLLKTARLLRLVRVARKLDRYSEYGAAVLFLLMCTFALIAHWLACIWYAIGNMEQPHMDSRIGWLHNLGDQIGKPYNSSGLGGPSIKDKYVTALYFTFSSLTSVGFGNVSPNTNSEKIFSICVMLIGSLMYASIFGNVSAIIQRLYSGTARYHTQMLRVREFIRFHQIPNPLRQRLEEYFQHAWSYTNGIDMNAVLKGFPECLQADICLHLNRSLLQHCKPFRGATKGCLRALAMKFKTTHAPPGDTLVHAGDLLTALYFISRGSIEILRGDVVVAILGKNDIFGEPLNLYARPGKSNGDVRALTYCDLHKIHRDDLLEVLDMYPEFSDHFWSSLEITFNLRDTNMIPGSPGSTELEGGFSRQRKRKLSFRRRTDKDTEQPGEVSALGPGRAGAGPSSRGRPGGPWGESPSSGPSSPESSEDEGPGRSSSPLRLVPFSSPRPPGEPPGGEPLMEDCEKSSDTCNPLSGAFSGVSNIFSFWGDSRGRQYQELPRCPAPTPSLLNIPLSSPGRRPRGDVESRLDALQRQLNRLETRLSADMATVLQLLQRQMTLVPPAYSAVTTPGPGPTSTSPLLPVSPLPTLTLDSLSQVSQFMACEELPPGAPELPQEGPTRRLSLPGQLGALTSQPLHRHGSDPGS

Histamine H4 receptor [9] = target: T2, Histamine H4 receptor (Homo sapiens, UniProt Q9H3N8); assay: Displacement of [3H]histamine from human recombinant histamine H4 receptor expressed in SK-N-MC cells after 45 mins by competition binding analysis; type: cell-based
Cytochrome P450 2C9 = Cytochrome P450 2C9 (Homo sapiens, UniProt P11712); assay: Inhibition of CYP2C9 (unknown origin) at 50 to 100 uM; type: ADME
Chain of Cytochrome P450 2C9 (P11712 whole entry): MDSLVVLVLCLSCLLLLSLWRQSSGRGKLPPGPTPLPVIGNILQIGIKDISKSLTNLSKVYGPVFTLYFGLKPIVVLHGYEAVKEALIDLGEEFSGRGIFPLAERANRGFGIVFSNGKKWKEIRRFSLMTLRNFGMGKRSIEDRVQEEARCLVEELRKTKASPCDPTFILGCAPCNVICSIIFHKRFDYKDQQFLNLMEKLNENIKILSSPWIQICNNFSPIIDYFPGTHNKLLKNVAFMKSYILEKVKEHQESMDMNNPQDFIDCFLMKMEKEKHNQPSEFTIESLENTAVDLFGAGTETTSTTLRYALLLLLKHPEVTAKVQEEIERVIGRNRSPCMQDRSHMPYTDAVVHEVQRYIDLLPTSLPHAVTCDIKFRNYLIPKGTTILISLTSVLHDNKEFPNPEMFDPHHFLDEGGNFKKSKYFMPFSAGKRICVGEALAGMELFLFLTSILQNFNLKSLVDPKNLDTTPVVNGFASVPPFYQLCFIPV

[10] = Cmax in Sprague-Dawley rat at 200 mg/kg, po; type: ADME, organism-based; parameters: dose 200 mg/kg, route oral; details: in vivo
[11] = Cmax in Balb/c mouse at 5 mg/kg, po; type: ADME, organism-based; parameters: dose 5 mg/kg, route oral; details: in vivo
[12] = Oral bioavailability in Sprague-Dawley rat at 50 mg/kg; type: ADME, organism-based; details: in vivo
[13] = Tmax in Sprague-Dawley rat at 500 mg/kg, po; type: ADME, organism-based; parameters: dose 500 mg/kg, route oral; details: in vivo
[14] = Half life in Sprague-Dawley rat at 10 mg/kg, po; type: ADME, organism-based; parameters: dose 10 mg/kg, route oral; details: in vivo
[15] = Ratio of drug level in liver to plasma in mouse at 5 mg/kg, po administered as single dose […] by LC-MS/MS analysis; type: ADME, organism-based; parameters: dose 5 mg/kg, route oral
[16] = Cmax in rat at 10 mg/kg, po; type: ADME, organism-based; parameters: dose 10 mg/kg, route oral; details: in vivo
[17] = Initial plasma concentration in beagle dog at 2 mg/kg, iv; type: ADME, organism-based, Canis lupus familiaris; parameters: dose 2 mg/kg, route intravenous
Histamine H4 receptor [18] = target: T2, Histamine H4 receptor; assay: Antagonist activity at human histamine H4 receptor expressed in SK-N-MC cells assessed as reduction of histamine-induced inhibition of cAMP-mediated beta-galactosidase reporter gene activity treated 10 mins prior to histamine challenge by microplate reader analysis; type: functional, cell-based; details: read-out: pA2 (converted)
[19] = Half life in dog liver microsomes; type: ADME, Canis lupus familiaris
[20] = Half life in Sprague-Dawley rat at 500 mg/kg, po; type: ADME, organism-based; parameters: dose 500 mg/kg, route oral; details: in vivo
[21] = Volume of distribution at steady state in Balb/c mouse at 2 mg/kg, iv; type: ADME, organism-based; parameters: dose 2 mg/kg, route intravenous; details: in vivo, read-out: Vdss
[22] = Antagonist activity at monkey histamine H4 receptor; parameters: species or system Macaca mulatta
[23] = Initial plasma concentration in Balb/c mouse at 2 mg/kg, iv; type: ADME, organism-based; parameters: dose 2 mg/kg, route intravenous
[24] = Tmax in Sprague-Dawley rat at 200 mg/kg, po; type: ADME, organism-based; parameters: dose 200 mg/kg, route oral; details: in vivo
[25] = Half life in Balb/c mouse at 5 mg/kg, po; type: ADME, organism-based; parameters: dose 5 mg/kg, route oral; details: in vivo
[26] = Half life in mouse kidney at 5 mg/kg, po administered as single dose by LC-MS/MS analysis; type: ADME, organism-based; parameters: dose 5 mg/kg, route oral; how it was run: as §1
[27] = AUC in Balb/c mouse at 20 mg/kg, po; type: ADME, organism-based; parameters: dose 20 mg/kg, route oral; details: plasma
[28] = AUC in beagle dog at 10 mg/kg, po; type: ADME, organism-based, Canis lupus familiaris; parameters: dose 10 mg/kg, route oral; details: plasma
Cytochrome P450 2D6 = Cytochrome P450 2D6 (Homo sapiens, UniProt P10635); assay: Inhibition of CYP2D6 (unknown origin) at 50 to 100 uM; type: ADME
Chain of Cytochrome P450 2D6 (P10635 whole entry): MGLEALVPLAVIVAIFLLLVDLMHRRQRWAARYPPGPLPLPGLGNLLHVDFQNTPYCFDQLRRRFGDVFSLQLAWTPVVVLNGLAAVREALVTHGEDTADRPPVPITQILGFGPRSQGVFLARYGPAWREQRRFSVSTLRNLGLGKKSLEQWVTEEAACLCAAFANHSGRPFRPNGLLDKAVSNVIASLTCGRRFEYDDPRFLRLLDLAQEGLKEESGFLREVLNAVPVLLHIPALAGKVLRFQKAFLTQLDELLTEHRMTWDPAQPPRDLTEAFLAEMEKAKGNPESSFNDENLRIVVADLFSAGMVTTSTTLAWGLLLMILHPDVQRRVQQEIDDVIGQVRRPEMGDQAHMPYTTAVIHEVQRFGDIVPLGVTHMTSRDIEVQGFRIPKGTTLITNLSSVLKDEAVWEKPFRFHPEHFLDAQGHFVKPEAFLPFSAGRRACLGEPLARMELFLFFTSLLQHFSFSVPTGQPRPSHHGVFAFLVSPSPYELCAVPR

[29] = Half life in monkey liver microsomes; type: ADME, Macaca mulatta; details: rhesus monkey
[30] = Tmax in beagle dog at 10 mg/kg, po; type: ADME, organism-based, Canis lupus familiaris; parameters: dose 10 mg/kg, route oral; details: in vivo
Histamine H4 receptor [31] = target: T3, Histamine H4 receptor (Cavia porcellus, UniProt Q91ZY3); assay: Binding affinity to guinea pig histamine H4 receptor
T3 sequence (Q91ZY3 whole entry): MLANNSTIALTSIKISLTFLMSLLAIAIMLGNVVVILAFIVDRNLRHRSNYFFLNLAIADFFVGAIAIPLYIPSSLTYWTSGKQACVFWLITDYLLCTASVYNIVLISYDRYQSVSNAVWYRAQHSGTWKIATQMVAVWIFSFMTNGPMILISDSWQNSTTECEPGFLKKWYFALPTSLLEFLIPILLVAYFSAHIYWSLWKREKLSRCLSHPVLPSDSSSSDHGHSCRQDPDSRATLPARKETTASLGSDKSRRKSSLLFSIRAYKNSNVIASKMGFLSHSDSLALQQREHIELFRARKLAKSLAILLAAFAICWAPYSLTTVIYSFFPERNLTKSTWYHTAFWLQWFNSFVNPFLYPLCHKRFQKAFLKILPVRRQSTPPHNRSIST

Histamine H4 receptor [32] = target: Histamine H4 receptor (Rattus norvegicus, UniProt Q91ZY1); assay: Antagonist activity at rat histamine H4 receptor expressed in SK-N-MC cells assessed as reduction of histamine-induced inhibition of cAMP-mediated beta-galactosidase reporter gene activity treated 10 mins prior to histamine challenge by microplate reader analysis; type: functional, cell-based; details: read-out: pA2 (converted)
Chain of Histamine H4 receptor (Rattus norvegicus, UniProt Q91ZY1) (Q91ZY1 whole entry): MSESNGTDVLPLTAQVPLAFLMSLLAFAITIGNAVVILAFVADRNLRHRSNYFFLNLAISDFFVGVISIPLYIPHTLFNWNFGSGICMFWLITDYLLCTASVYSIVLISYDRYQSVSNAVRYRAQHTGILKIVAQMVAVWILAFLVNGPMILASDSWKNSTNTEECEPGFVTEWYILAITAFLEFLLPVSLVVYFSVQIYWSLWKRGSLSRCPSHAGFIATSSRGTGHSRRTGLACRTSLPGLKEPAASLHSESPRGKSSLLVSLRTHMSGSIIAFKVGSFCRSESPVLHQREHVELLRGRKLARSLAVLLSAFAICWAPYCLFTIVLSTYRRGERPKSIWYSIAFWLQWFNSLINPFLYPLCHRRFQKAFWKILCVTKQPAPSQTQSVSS

[33] = Half life in Balb/c mouse at 2 mg/kg, iv; type: ADME, organism-based; parameters: dose 2 mg/kg, route intravenous; details: in vivo
[34] = Oral bioavailability in Balb/c mouse at 20 mg/kg; type: ADME, organism-based; details: in vivo

clearance [1]: 40 mL/min/kg
Tmax [2]: 2 h
bioavailability [3]: 36%
inhibition (INH) (Cytochrome P450 1A2): Not Active
Tmax [4]: 2 h
Tmax [5]: 2 h
AUC [6]: 2.43 µM·h
half-life [7]: > 2 h
Ki (Histamine H4 receptor [9]): 12.5 nM
inhibition (INH) (Cytochrome P450 2C9): Not Active
Cmax [10]: 4910 nM
Cmax [11]: 790 nM
bioavailability [12]: 38%
Tmax [13]: 8 h
half-life [14]: 5.7 h
Kp [15]: 23.2
Cmax [16]: 300 nM
C0 [17]: 4220 nM
Kb (Histamine H4 receptor [18]): 12.6 nM
half-life [19]: > 2 h
half-life [20]: 12 h
Vd [21]: 31 L/kg
pA2 [22]: 7.5
C0 [23]: 1020 nM
Tmax [24]: 8 h
half-life [25]: 6.8 h
half-life [26]: 20.5 h
AUC [27]: 24.6 µM·h
AUC [28]: 31.6 µM·h
inhibition (INH) (Cytochrome P450 2D6): Not Active
half-life [29]: > 2 h
Tmax [30]: 0.8 h
Ki (Histamine H4 receptor [31]): 306 nM
Kb (Histamine H4 receptor [32]): 63.1 nM
half-life [33]: 7.8 h
bioavailability [34]: 75%
SMILES: CC(C)c1cc(N2CC[C@@H](N)C2)nc(N)n1 [JNJ-39758979]
inhibition (Mus musculus): Active
inhibition (INH) [8]: Not Active

Source: ChEMBL document CHEMBL3232922, “Discovery and SAR of 6-alkyl-2,4-diaminopyrimidines as histamine H₄ receptor antagonists” (J Med Chem, 2014)
